# Source: publication PMC3321094 (Nature, 2012)
# Positions count from the first letter of the chain named. In names and notes the source's numbering stands. Where no end group is shown, it is not given here.
# T1: Histone H4K20me3 peptide 14-25 (Homo sapiens, UniProt P62805)
# T1 chain: GGAKRHRK(Me3)VLRD
# T2: Histone H4K20me2 peptide 14-25 (Homo sapiens, UniProt P62805)
# T2 chain: GGAKRHRK(Me2)VLRD
# B1: hORC1Y64A: H4K20me2-binding pocket mutant Y64A of human ORC1 (protein, UniProt Q13415 1-861, looked up, variant Y64A)
# Origin recognition complex …: MAHYPTRLKTRKTYSWVGRPLLDRKLHYQTYREMCVKTEGCSTEIHIQIGQFVLIEGDDDENPAVAKLLELFEDDSDPPPKKRARVQWFVRFCEVPACKRHLLGRKPGAQEIFWYDYPACDSNINAETIIGLVRVIPLAPKDVVPTNLKNEKTLFVKLSWNEKKFRPLSSELFAELNKPQESAAKCQKPVRAKSKSAESPSWTPAEHVAKRIESRHSASKSRQTPTHPLTPRARKRLELGNLGNPQMSQQTSCASLDSPGRIKRKVAFSEITSPSKRSQPDKLQTLSPALKAPEKTRETGLSYTEDDKKASPEHRIILRTRIAASKTIDIREERTLTPISGGQRSSVVPSVILKPENIKKRDAKEAKAQNEATSTPHRIRRKSSVLTMNRIRQQLRFLGNSKSDQEEKEILPAAEISDSSSDEEEASTPPLPRRAPRTVSRNLRSSLKSSLHTLTKVPKKSLKPRTPRCAAPQIRSRSLAAQEPASVLEEARLRLHVSAVPESLPCREQEFQDIYNFVESKLLDHTGGCMYISGVPGTGKTATVHEVIRCLQQAAQANDVPPFQYIEVNGMKLTEPHQVYVQILQKLTGQKATANHAAELLAKQFCTRGSPQETTVLLVDELDLLWTHKQDIMYNLFDWPTHKEARLVVLAIANTMDLPERIMMNRVSSRLGLTRMCFQPYTYSQLQQILRSRLKHLKAFEDDAIQLVARKVAALSGDARRCLDICRRATEICEFSQQKPDSPGLVTIAHSMEAVDEMFSSSYITAIKNSSVLEQSFLRAILAEFRRSGLEEATFQQIYSQHVALCRMEGLPYPTMSETMAVCSHLGSCRLLLVEPSRNDLLLRVRLNVSQDDVLYALKDE
# B2: hORC1W88A: H4K20me2-binding pocket mutant W88A of human ORC1 (protein, UniProt Q13415 1-861, looked up, variant W88A)
# Origin recognition complex …: B1 Origin recognition complex … with A64Y, W88A
# B3: ORC1 BAH domain (hORC1BAH) 1-185 (protein)
# chain: MAHYPTRLKTRKTYSWVGRPLLDRKLHYQTYREMCVKTEGCSTEIHIQIGQFVLIEGDDDENPYVAKLLELFEDDSDPPPKKRARVQWFVRFCEVPACKRHLLGRKPGAQEIFWYDYPACDSNINAETIIGLVRVIPLAPKDVVPTNLKNEKTLFVKLSWNEKKFRPLSSELFAELNKPQESAAK
# B4: ORC1 BAH domain (mORC1BAH) 9-170 (protein)
# chain: KTRQTFSWVGRPLPNRKQFQQMYREICMKINDGSEIHIKVGQFVLIQGEDNKKPYVAKLIELFQNGAEVPPKKCARVQWFVRFLEIPVSKRHLLGRSPPAQEIFWYDCSDWDNKINVETIIGPVQVVALAPEEVIPVDQKSEETLFVKLSWNKKDFAPLPPE
# Experiments:
# [1] = tested on: ORC components (ORC2, ORC3 and ORC5); experiment: Affinity purification of FLAG-ORC1 complexes from HT1080 cells; format: cell-based, human; details: vs wild-type ORC1, Western blot
# [2] = tested on: chromatin; experiment: Small-scale biochemical fractionation: ORC chromatin association; format: cell-based, human; details: cells stably expressing ORC1 protein, in comparison to hORC1; Western blot
# [3] = tested on: WI38 cells; experiment: Cell-cycle profile of WI38 cells by flow cytometry; format: cell-based, human; details: WI38 primary fibroblast, relative to wild-type hORC1
# Outline: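 WI38 cells transiently expressing GFP plus wild-type ORC1 or an H4K20me2-binding-pocket point mutant (Y64A or W88A). Cell-cycle profile determined by flow cytometry, gating on GFP-positive cells so that only transfected cells are scored. Percentage of cells in each cell-cycle phase and the S/G1 ratio are calculated per transfection. Two experiments, s.d. reported.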
# [4] = tested on: ORC components (ORC2, ORC3 and ORC5); experiment: Affinity purification of FLAG-ORC1 complexes from U2OS cells; format: cell-based, human; details: vs wild-type ORC1, Western blot
# [5] = biological target: T1, Histone H4K20me3 peptide 14-25; experiment: ITC
# [6] = biological target: T2, Histone H4K20me2 peptide 14-25; experiment: ITC
Kd [5] [µM],Kd [6] [µM],Molecule,"efficiency of affinity purification of ORC2, ORC3 and ORC5 [1]",ORC1 enrichment at chromatin [2],S phase population [3],S/G1 ratio (in words) [3],"efficiency of affinity purification of ORC2, ORC3 and ORC5 [4]"
–,–,B1,equal to that observed with the wild-type protein,considerably reduced,decreased S phase population,lower S/G1 ratio,equal to that observed with the wild-type protein
–,–,B2,equal to that observed with the wild-type protein,considerably reduced,decreased S phase population,lower S/G1 ratio,equal to that observed with the wild-type protein
40,–,B3,–,–,–,–,–
–,9.6,B4,–,–,–,–,–
